Experimental data published in ChEMBL document CHEMBL5058577, “EUbOPEN Chemogenomics Library 2 (Multiplex)” (2022).

Tested on: HEK-293T
Experiment: Multiplex assay against HEK293T
Format: toxicity, cell-based
Conditions: human
How it was run: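 Live cells carried four stains from seeding: Hoechst33342, BioTracker Green Microtubule Cytoskeleton Dye, MitoTracker Red and Annexin V Alexa Fluor 680. They were imaged on a CQ1 microscope at 37°C and 5% CO2 after compound addition. Using CellPathfinder machine-learning gating, cells were split into Hoechst high-intensity objects or normal cells, normal cells into healthy, pyknosed or fragmented nuclei, and pyknosed cells into mitotic or apoptotic; tubulin, mitochondrial-mass and membrane-permeability phenotypes are per cents of healthy-nucleus cells.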

[1] = 12 h, 1 µM, compound concentration 1 uM, replicate 1
[2] = 12 h, 1 µM, compound concentration 1 uM, replicate 2
[3] = 12 h, 10 µM, compound concentration 10 uM, replicate 1
[4] = 12 h, 10 µM, compound concentration 10 uM, replicate 2
[5] = 24 h, 1 µM, compound concentration 1 uM, replicate 1
[6] = 24 h, 1 µM, compound concentration 1 uM, replicate 2
[7] = 24 h, 10 µM, compound concentration 10 uM, replicate 1
[8] = 24 h, 10 µM, compound concentration 10 uM, replicate 2
[9] = 48 h, 1 µM, compound concentration 1 uM, replicate 1
[10] = 48 h, 1 µM, compound concentration 1 uM, replicate 2
[11] = 48 h, 10 µM, compound concentration 10 uM, replicate 1
[12] = 48 h, 10 µM, compound concentration 10 uM, replicate 2

N#Cc1c(Oc2cccc(OS(=O)(=O)CCCC(F)(F)F)c2)cccc1C(F)(F)F
Population Apoptotic (%) [1]: 35%
Population Fragmented Nuclei (%) [1]: 4%
Population Healthy Nuclei (%) [1]: 86%
Population Hoechst High Intensity Objects (%) [1]: 5%
Population Membrane Permeable-Phenotype (%) [1]: 0%
Population Mitochondria Different-Phenotype (%) [1]: 46%
Population Mitotic Cells (%) [1]: 65%
Population Normal (%) [1]: 94%
Population Pyknosed Nuclei (%) [1]: 8%
Population Tubulin-Different-Phenotype (%) [1]: 38%
Total Cell Count [1]: 490
Population Apoptotic (%) [2]: 63%
Population Fragmented Nuclei (%) [2]: 6%
Population Healthy Nuclei (%) [2]: 75%
Population Hoechst High Intensity Objects (%) [2]: 11%
Population Mitochondria Different-Phenotype (%) [2]: 60%
Population Mitotic Cells (%) [2]: 36%
Population Normal (%) [2]: 88%
Population Pyknosed Nuclei (%) [2]: 17%
Population Tubulin-Different-Phenotype (%) [2]: 28%
Total Cell Count [2]: 349
Population Apoptotic (%) [3]: 42%
Population Fragmented Nuclei (%) [3]: 8%
Population Healthy Nuclei (%) [3]: 65%
Population Hoechst High Intensity Objects (%) [3]: 10%
Population Membrane Permeable-Phenotype (%) [3]: 0%
Population Mitochondria Different-Phenotype (%) [3]: 74%
Population Mitotic Cells (%) [3]: 57%
Population Normal (%) [3]: 89%
Population Pyknosed Nuclei (%) [3]: 25%
Population Tubulin-Different-Phenotype (%) [3]: 65%
Total Cell Count [3]: 290
Population Apoptotic (%) [4]: 44%
Population Fragmented Nuclei (%) [4]: 6%
Population Healthy Nuclei (%) [4]: 64%
Population Hoechst High Intensity Objects (%) [4]: 40%
Population Mitochondria Different-Phenotype (%) [4]: 81%
Population Mitotic Cells (%) [4]: 55%
Population Normal (%) [4]: 59%
Population Pyknosed Nuclei (%) [4]: 28%
Population Tubulin-Different-Phenotype (%) [4]: 58%
Total Cell Count [4]: 318
Population Apoptotic (%) [5]: 28%
Population Fragmented Nuclei (%) [5]: 10%
Population Healthy Nuclei (%) [5]: 77%
Population Hoechst High Intensity Objects (%) [5]: 3%
Population Membrane Permeable-Phenotype (%) [5]: 0%
Population Mitochondria Different-Phenotype (%) [5]: 34%
Population Mitotic Cells (%) [5]: 71%
Population Normal (%) [5]: 96%
Population Pyknosed Nuclei (%) [5]: 12%
Population Tubulin-Different-Phenotype (%) [5]: 26%
Total Cell Count [5]: 654
Population Apoptotic (%) [6]: 60%
Population Fragmented Nuclei (%) [6]: 8%
Population Healthy Nuclei (%) [6]: 81%
Population Hoechst High Intensity Objects (%) [6]: 9%
Population Mitochondria Different-Phenotype (%) [6]: 48%
Population Mitotic Cells (%) [6]: 40%
Population Normal (%) [6]: 90%
Population Pyknosed Nuclei (%) [6]: 9%
Population Tubulin-Different-Phenotype (%) [6]: 20%
Total Cell Count [6]: 412
Population Apoptotic (%) [7]: 43%
Population Fragmented Nuclei (%) [7]: 9%
Population Healthy Nuclei (%) [7]: 77%
Population Hoechst High Intensity Objects (%) [7]: 13%
Population Membrane Permeable-Phenotype (%) [7]: 0%
Population Mitochondria Different-Phenotype (%) [7]: 66%
Population Mitotic Cells (%) [7]: 56%
Population Normal (%) [7]: 86%
Population Pyknosed Nuclei (%) [7]: 13%
Population Tubulin-Different-Phenotype (%) [7]: 56%
Total Cell Count [7]: 338
Population Apoptotic (%) [8]: 45%
Population Fragmented Nuclei (%) [8]: 10%
Population Healthy Nuclei (%) [8]: 61%
Population Hoechst High Intensity Objects (%) [8]: 47%
Population Mitochondria Different-Phenotype (%) [8]: 68%
Population Mitotic Cells (%) [8]: 54%
Population Normal (%) [8]: 52%
Population Pyknosed Nuclei (%) [8]: 27%
Population Tubulin-Different-Phenotype (%) [8]: 41%
Total Cell Count [8]: 312
Population Apoptotic (%) [9]: 20%
Population Fragmented Nuclei (%) [9]: 13%
Population Healthy Nuclei (%) [9]: 81%
Population Hoechst High Intensity Objects (%) [9]: 1%
Population Membrane Permeable-Phenotype (%) [9]: 1%
Population Mitochondria Different-Phenotype (%) [9]: 21%
Population Mitotic Cells (%) [9]: 79%
Population Normal (%) [9]: 98%
Population Pyknosed Nuclei (%) [9]: 5%
Population Tubulin-Different-Phenotype (%) [9]: 15%
Total Cell Count [9]: 986
Population Apoptotic (%) [10]: 56%
Population Fragmented Nuclei (%) [10]: 12%
Population Healthy Nuclei (%) [10]: 82%
Population Hoechst High Intensity Objects (%) [10]: 5%
Population Membrane Permeable-Phenotype (%) [10]: 0%
Population Mitochondria Different-Phenotype (%) [10]: 23%
Population Mitotic Cells (%) [10]: 43%
Population Normal (%) [10]: 94%
Population Tubulin-Different-Phenotype (%) [10]: 13%
Total Cell Count [10]: 568
Population Apoptotic (%) [11]: 44%
Population Fragmented Nuclei (%) [11]: 11%
Population Healthy Nuclei (%) [11]: 78%
Population Hoechst High Intensity Objects (%) [11]: 5%
Population Membrane Permeable-Phenotype (%) [11]: 0%
Population Mitochondria Different-Phenotype (%) [11]: 44%
Population Mitotic Cells (%) [11]: 55%
Population Normal (%) [11]: 94%
Population Pyknosed Nuclei (%) [11]: 10%
Population Tubulin-Different-Phenotype (%) [11]: 29%
Total Cell Count [11]: 464
Population Apoptotic (%) [12]: 58%
Population Healthy Nuclei (%) [12]: 69%
Population Hoechst High Intensity Objects (%) [12]: 24%
Population Mitochondria Different-Phenotype (%) [12]: 47%
Population Mitotic Cells (%) [12]: 41%
Population Normal (%) [12]: 75%
Population Pyknosed Nuclei (%) [12]: 18%
Population Tubulin-Different-Phenotype (%) [12]: 23%
Total Cell Count [12]: 363
